We go through 13 compounds from ChEMBL document CHEMBL4196170, “Cytotoxic p-Terphenyls from the Endolichenic Fungus Floricola striata” (J Nat Prod, 2018).

For orientation: IC50 means the point on the concentration scale where inhibition reaches its midpoint. Low readings indicate higher potency, high ones lower potency.

The structures appear in SMILES notation. Where a name gives a salt, the structure may show the parent alone. Active and inactive are the calls of the source. The rule behind the calls is not given here.

For experiment [1], the species on record is Homo sapiens. Briefly: Inhibition of P-gp in human MCF7/ADR cells assessed as increase in intracellular Rh123 accumulation after 1 hr by flow cytometry. Type of experiment: cell-based. An outline of the steps: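 Exponentially growing MCF-7/ADR cells (3 × 10^5/mL) loaded with Rh123 (5 μM) with or without modulator (5, 10, 20 μM) or verapamil (10 μg/mL), 1 h at 37 °C. Rh123 accumulation (%) by flow cytometry, excitation 488 nm, emission through 530 nm filter; untreated cells as negative control. Mean ± SD of three independent experiments.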
A general note: In flow cytometry, cells or beads pass a laser one at a time.

The species named for experiment [2] is Homo sapiens. Nature of the experiment: Inhibition of P-gp in human MCF7/ADR cells assessed as increase in intracellular Rh123 accumulation by measuring increase in fluorescence intensity after 24 hrs by fluorescence microscopic analysis. Type of experiment: cell-based. An outline of the steps: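 Rh123 (5 μM)-exposed MCF-7/ADR cells, untreated or treated with modulator (10 μM) or verapamil (10 μg/mL), photographed by fluorescence microscopy after 24 h.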

The test system of experiment [3] is MCF7. Nature of the experiment: Increase in adriamycin accumulation in human MCF7 cells at 10 ug/ml after 1 hr by flow cytometry. Type of experiment: functional, cell-based. The essentials:
(§1)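 4 × 10^5 MCF-7 or MCF-7/ADR cells incubated 1 h at 37 °C with 10.0 μM adriamycin alone or with modulator (5, 10, 20 μM) or verapamil (10 μg/mL); washed twice in ice-cold PBS. Adriamycin accumulation (%) by flow cytometry relative to untreated cells. Mean ± SD, three independent experiments.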

The species entered for experiment [4] is Homo sapiens. The conditions noted are these: 10 ug/ml.
For experiment [5], the system named is A2780. Briefly: Cytotoxicity against human A2780 cells after 48 hrs by MTT assay. To be noted: A2780, 48 h. It counts as functional, cell-based. An outline of the steps: (§2)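 Cells seeded at 5000−10 000 per well, preincubated 12 h at 37 °C, 5% CO2, then exposed to a range of concentrations for 48 h. MTT added, absorbance read at 570 nm after 4 h; percent growth inhibition used to derive IC50. Adriamycin as positive control.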
A general note: Tetrazolium dyes change colour on reduction, which living cells bring about.

Experiment [6] deals with MCF7. Briefly: Cytotoxicity against human MCF7 cells after 48 hrs by MTT assay. It counts as functional, cell-based. The conditions noted are these: MCF7, 48 h. The essentials:
as §2

Experiment [7] has as its system A549. Nature of the experiment: Cytotoxicity against human A549 cells after 48 hrs by MTT assay. Type of experiment: functional, cell-based. To be noted: A549, 48 h. An outline of the steps: as §2
For experiment [8], the system named is NCI/ADR-RES. Briefly: Cytotoxicity against human MCF7/ADR cells after 48 hrs by MTT assay. It counts as functional, cell-based. The essentials:
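MTT format as for parental lines: 48 h exposure to various concentrations in ADM-selected P-gp-overexpressing MCF-7/ADR cells, absorbance at 570 nm after 4 h MTT, IC50 from percent growth inhibition.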

For experiment [9], the species on record is Homo sapiens. Nature of the experiment: Inhibition of P-gp in human MCF7/ADR cells assessed as potentiation of adriamycin-induced cytotoxicity by measuring fold reduction in adriamycin IC50 at 5 uM after 48 hrs by MTT assay relative to adriamycin alone. It counts as cell-based. The essentials: (§3)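 MCF-7/ADR (ADM-selected, P-gp-overexpressing) and MCF-7 cells given graded adriamycin with or without modulator (5 or 10 μM) or verapamil 10 μg/mL for 48 h; MTT read at 570 nm. Reversal fold from adriamycin IC50 alone versus IC50 in combination.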

The species entered for experiment [10] is Homo sapiens. Briefly: Inhibition of P-gp in human MCF7/ADR cells assessed as potentiation of adriamycin-induced cytotoxicity by measuring fold reduction in adriamycin IC50 at 10 uM after 48 hrs by MTT assay relative to adriamycin alone. It counts as cell-based. The essentials: as §3
The species named for experiment [11] is Homo sapiens. Nature of the experiment: Inhibition of P-gp in human MCF7/ADR cells assessed as increase in intracellular accumulation of adriamycin after 1 hr by flow cytometry. Type of experiment: cell-based. An outline of the steps: as §1
The species entered for experiment [12] is Homo sapiens. Briefly: Inhibition of P-gp in human MCF7/ADR cells assessed as increase in intracellular accumulation of adriamycin by measuring increase in fluorescence intensity at 10 uM after 24 hrs by fluorescence microscopic analysis. Type of experiment: cell-based. The essentials:
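MCF-7/ADR cells imaged by fluorescence microscopy for adriamycin fluorescence after 24 h incubation with or without modulator (10 μM) or verapamil (10 μg/mL); untreated cells as negative control.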

Experiment [13] concerns MCF7. Nature of the experiment: Increase in adriamycin accumulation in human MCF7 cells at 20 uM after 1 hr by flow cytometry. It counts as functional, cell-based. The essentials: as §1

Regarding `COc1ccc(CCN(C)CCCC(C#N)(c2ccc(OC)c(OC)c2)C(C)C)cc1OC` (configuration not stated), the inhibition result in [1] and in [2] was “Dose-dependent effect” throughout. Further, in experiment [3], the outcome was inactive. Besides, the inhibition entry in experiment [4] is “Active”.
With `COC1=C(c2ccccc2O)C(=O)C=C(c2ccc(O)cc2)C1=O`, the IC50 was 8.6 µM in [5], 16.7 µM in experiment [6] and over 40 µM in experiment [7].
With `COc1ccc(-c2cc(OC)c(-c3ccccc3O)c(OC)c2OC)cc1`, the concentration for half-maximal inhibition (IC50) in [5], in experiment [6] and in experiment [7] was over 40 µM each time.
Take `COc1cc(-c2ccc(O)cc2)c(O)c2oc3ccc(O)cc3c12`: the IC50 in experiment [5] is 21.4 µM; in experiment [6] it was 17.9 µM; in [7], over 40 µM.
For the compound `COc1cc(-c2ccc(O)cc2)c(O)c2oc3ccccc3c12`, the half-inhibitory concentration (IC50) in [5] was 40.1 µM; in experiment [6], 17.5 µM; in experiment [7] it was over 40 µM.
In the case of `COC1=C(c2ccc(OC)cc2)C(=O)C=C(c2ccccc2)C1=O`, the half-inhibitory concentration (IC50) amounted to 3.4 µM in [5], 19.9 µM in [6], 40.1 µM in experiment [7] and 23.5 µM in experiment [8]. For the same compound, the figures for the fold change (FC) in experiment [9] and in experiment [10] were 1.3 and 39.1, respectively. Moreover, the inhibition result in experiment [11], in experiment [1] and in [2] was “Dose-dependent effect” throughout. In addition, the inhibition result in experiment [12] is “Active”. The outcome in experiment [13] was inactive.
Take `COc1ccc(-c2c(O)cc(-c3ccccc3)c(OC)c2OC)cc1`: the half-maximal inhibitory concentration (IC50) in experiment [5], in experiment [6] and in [7] was over 40 µM throughout.
Consider `COc1ccc(-c2cc(OC)c(-c3ccccc3)c(OC)c2O)cc1`, for which the 50% inhibitory concentration (IC50) is over 40 µM in experiment [5], 38.5 µM in [6] and 12.5 µM in experiment [7].
For `COc1cccc2c1C(=O)c1c(O)c3c(c(O)c1C2=O)C[C@@](O)(C(=O)CO)C[C@@H]3O[C@H]1C[C@H](N)[C@H](O)[C@H](C)O1` [DOXORUBICIN HYDROCHLORIDE], the concentration for half-maximal inhibition (IC50) is 0.5 µM in [5] and 1.3 µM in experiment [7].
For `O=C1C[C@@](O)(c2ccccc2)[C@H](O)c2oc3ccc(O)cc3c21`, the IC50 in [5], in experiment [6] and in experiment [7] was over 40 µM each time.
With `COc1cc(-c2ccc(O)cc2)c(O)c2oc3cc(O)ccc3c12`, the IC50 was 14.9 µM in [5], 11.7 µM in experiment [6] and 27.8 µM in experiment [7].
For `COc1cc(-c2ccccc2)c(O)c2oc3ccc(O)cc3c12`, in that order: 25.1 µM, 13.4 µM and over 40 µM.
For `COc1ccc(-c2c(OC)cc(-c3ccccc3)c(OC)c2OC)cc1`, the IC50 in experiment [5], in [6] and in experiment [7] was over 40 µM each time.
